Test results reported in ChEMBL document CHEMBL1146375, “Synthetic studies on novel benzimidazolopeptides with antimicrobial, cytotoxic and anthelmintic potential” (2007).
In brackets after ≈: the same amount, converted by molar mass.

Tested on: Bacillus subtilis
Test: Antibacterial activity against Bacillus subtilis NCIM 2063 after 18 hrs by disc diffusion method
Type: functional
Conditions: not given
Summary of the method: (§1)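 Modified Kirby-Bauer disc diffusion. Plates inoculated with spore suspension (about 6 × 10⁴ spores mL^-1). Sterile 6 mm paper discs carried test samples at 10 mg mL^-1; ciprofloxacin disc as reference, DMF disc as negative control. Plates held 18 h at 37 °C. Inhibition zone diameters (mm) averaged over triplicate sets.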

| Compound | inhibition zone (IZ) [mm] |
| --- | --- |
| COC(=O)[C@@H]1CCCN1C(=O)c1ccc(-c2nc3cc(C)c(C)cc3[nH]2)cc1 | 13 |

Tested on: Trichophyton benhamiae
Test: Antifungal activity against Trichophyton mentagrophytes MUCC 665 after 48 hrs by tube dilution method
Type: functional, Arthroderma benhamiae
Conditions: not given
Summary of the method: (§2)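 Tube dilution MIC as for bacteria (seven concentrations, 200–3.1 […]), with DMSO in place of DMF. Tubes inoculated with fungal culture and incubated 48 h at 37 °C. MIC read from presence or absence of growth.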

| Compound | MIC [µg/mL] |
| --- | --- |
| COC(=O)[C@@H]1CCCN1C(=O)c1ccc(-c2nc3cc(C)c(C)cc3[nH]2)cc1 | 6 (≈ 15.9 µM) |

Tested on: Candida albicans
Test: Antifungal activity against Candida albicans MUCC 29 after 48 hrs by tube dilution method
Type: functional
Conditions: not given
Summary of the method: as §2

| Compound | MIC [µg/mL] |
| --- | --- |
| COC(=O)[C@@H]1CCCN1C(=O)c1ccc(-c2nc3cc(C)c(C)cc3[nH]2)cc1 | 6 (≈ 15.9 µM) |

Tested on: Microsporum audouinii
Test: Antifungal activity against Microsporum audouinii MUCC 545 after 48 hrs by tube dilution method
Type: functional
Conditions: not given
Summary of the method: as §2

| Compound | MIC [µg/mL] |
| --- | --- |
| COC(=O)[C@@H]1CCCN1C(=O)c1ccc(-c2nc3cc(C)c(C)cc3[nH]2)cc1 | 25 (≈ 66.2 µM) |

Tested on: Pontoscolex corethrurus
Test: Anthelmintic activity against Pontoscolex corethrurus ICARBC 408 assessed as mean paralyzing time
Type: functional
Conditions: not given
Summary of the method: (§3)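 Earthworms exposed to test suspensions at 2 mg mL^-1 (0.2% w/v), made by triturating compound with Tween 80 (0.5%) and distilled water, then mechanically stirred 30 min. Mebendazole suspension prepared alike as reference. Paralysis and death times recorded; death confirmed by no movement in 50 °C water. Means from triplicate sets.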

| Compound | Time [min] |
| --- | --- |
| COC(=O)[C@@H]1CCCN1C(=O)c1ccc(-c2nc3cc(C)c(C)cc3[nH]2)cc1 | 35.57 |

Tested on: not listed separately
Test: Anthelmintic activity against Megascoplex konkanensis ICARBC 211 assessed as mean paralyzing time
Type: functional
Conditions: not given
Summary of the method: as §3

| Compound | TIME [h] |
| --- | --- |
| COC(=O)[C@@H]1CCCN1C(=O)c1ccc(-c2nc3cc(C)c(C)cc3[nH]2)cc1 | 0.473 |

Tested on: Pseudomonas aeruginosa
Test: Antibacterial activity against Pseudomonas aeruginosa NCIM 2034 after 18 hrs by disc diffusion method
Type: functional
Conditions: not given
Summary of the method: as §1

| Compound | inhibition zone (IZ) [mm] |
| --- | --- |
| COC(=O)[C@@H]1CCCN1C(=O)c1ccc(-c2nc3cc(C)c(C)cc3[nH]2)cc1 | 22 |

Tested on: Eudrilus
Test: Anthelmintic activity against Eudrilus sp. assessed as mean paralyzing time
Type: functional
Conditions: not given
Summary of the method: as §3

| Compound | Time [min] |
| --- | --- |
| COC(=O)[C@@H]1CCCN1C(=O)c1ccc(-c2nc3cc(C)c(C)cc3[nH]2)cc1 | 32.25 |

Tested on: Candida albicans
Test: Antifungal activity against Candida albicans MUCC 29 after 48 hrs by disc diffusion method
Type: functional
Conditions: not given
Summary of the method: (§4)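 Agar well diffusion on plates inoculated with spore suspension in normal saline from cultures on Sabouraud's broth. Wells punched and loaded with test samples or griseofulvin at 10 mg mL^-1, with DMSO as negative control. Incubated 48 h at 37 °C.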

| Compound | inhibition zone (IZ) [mm] |
| --- | --- |
| COC(=O)[C@@H]1CCCN1C(=O)c1ccc(-c2nc3cc(C)c(C)cc3[nH]2)cc1 | 16 |

Tested on: Trichophyton benhamiae
Test: Antifungal activity against Trichophyton mentagrophytes MUCC 665 after 48 hrs by disc diffusion method
Type: functional, Arthroderma benhamiae
Conditions: not given
Summary of the method: as §4

| Compound | inhibition zone (IZ) [mm] |
| --- | --- |
| COC(=O)[C@@H]1CCCN1C(=O)c1ccc(-c2nc3cc(C)c(C)cc3[nH]2)cc1 | 13 |

Tested on: Staphylococcus aureus
Test: Antibacterial activity against Staphylococcus aureus NCIM 2079 after 18 hrs by tube dilution method
Type: functional
Conditions: NCIM 2079, 18 h
Summary of the method: (§5)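 Tube dilution MIC. Stock diluted in sterile broth to seven concentrations from 200 to 3.1 […]. Each tube inoculated with one loopful of test bacterium and incubated 18 h at 37 °C. MIC read from presence or absence of growth.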

| Compound | MIC [µg/mL] |
| --- | --- |
| COC(=O)[C@@H]1CCCN1C(=O)c1ccc(-c2nc3cc(C)c(C)cc3[nH]2)cc1 | 12.5 (≈ 33.1 µM) |

Tested on: Escherichia coli
Test: Antibacterial activity against Escherichia coli NCIM 2065 after 18 hrs by disc diffusion method
Type: functional
Conditions: not given
Summary of the method: as §1

| Compound | inhibition zone (IZ) [mm] |
| --- | --- |
| COC(=O)[C@@H]1CCCN1C(=O)c1ccc(-c2nc3cc(C)c(C)cc3[nH]2)cc1 | 17 |

Tested on: Escherichia coli
Test: Antibacterial activity against Escherichia coli NCIM 2065 after 18 hrs by tube dilution method
Type: functional
Conditions: NCIM 2065, 18 h

| Compound | MIC [µg/mL] |
| --- | --- |
| COC(=O)[C@@H]1CCCN1C(=O)c1ccc(-c2nc3cc(C)c(C)cc3[nH]2)cc1 | 12.5 (≈ 33.1 µM) |

Tested on: Staphylococcus aureus
Test: Antibacterial activity against Staphylococcus aureus NCIM 2079 after 18 hrs by disc diffusion method
Type: functional
Conditions: not given
Summary of the method: as §1

| Compound | inhibition zone (IZ) [mm] |
| --- | --- |
| COC(=O)[C@@H]1CCCN1C(=O)c1ccc(-c2nc3cc(C)c(C)cc3[nH]2)cc1 | 11 |

Tested on: Pontoscolex corethrurus
Test: Anthelmintic activity against Pontoscolex corethrurus ICARBC 408 assessed as mean death time
Type: functional
Conditions: not given
Summary of the method: (§6)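 Earthworms exposed to test suspensions at 2 mg mL−1, prepared by triturating compound with Tween 80 (0.5%) and distilled water, stirring 30 min, then diluting to 0.2% w/v. Mebendazole suspension was made the same way. Death was confirmed by moving worms into 50 °C warm water and looking for movement. Mean death time (min) taken from triplicate sets.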

| Compound | Time [min] |
| --- | --- |
| COC(=O)[C@@H]1CCCN1C(=O)c1ccc(-c2nc3cc(C)c(C)cc3[nH]2)cc1 | 50.26 |

Tested on: not listed separately
Test: Growth inhibition of DLA cells at 250 ug/mL after 3 hrs
Type: functional
Conditions: Mus musculus
Summary of the method: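 DLA and EAC cells passaged intraperitoneally in albino mice, harvested after 15–20 days and adjusted to 1 × 10⁶ cells/mL. Dilutions in Dulbecco's medium (500–31.25, some down to 3.91 µg/mL; 5-FU reference) mixed 1:1 with cells and held 3 h at 37 °C. Trypan blue exclusion gave % growth inhibition; CTC50 by graphical extrapolation.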

| Compound | inhibition at 250 µg/mL [%] |
| --- | --- |
| COC(=O)[C@@H]1CCCN1C(=O)c1ccc(-c2nc3cc(C)c(C)cc3[nH]2)cc1 | 18.4 |

Tested on: Eudrilus
Test: Anthelmintic activity against Eudrilus sp. assessed as mean death time
Type: functional
Conditions: not given
Summary of the method: as §6

| Compound | Time [min] |
| --- | --- |
| COC(=O)[C@@H]1CCCN1C(=O)c1ccc(-c2nc3cc(C)c(C)cc3[nH]2)cc1 | 45.34 |

Tested on: Pseudomonas aeruginosa
Test: Antibacterial activity against Pseudomonas aeruginosa NCIM 2034 after 18 hrs by tube dilution method
Type: functional
Conditions: NCIM 2034, 18 h
Summary of the method: as §5

| Compound | MIC [µg/mL] |
| --- | --- |
| COC(=O)[C@@H]1CCCN1C(=O)c1ccc(-c2nc3cc(C)c(C)cc3[nH]2)cc1 | 6 (≈ 15.9 µM) |

Tested on: not listed separately
Test: Anthelmintic activity against Megascoplex konkanensis ICARBC 211 assessed as mean death time
Type: functional
Conditions: not given
Summary of the method: as §3

| Compound | TIME [h] |
| --- | --- |
| COC(=O)[C@@H]1CCCN1C(=O)c1ccc(-c2nc3cc(C)c(C)cc3[nH]2)cc1 | 0.676 |

Tested on: Microsporum audouinii
Test: Antifungal activity against Microsporum audouinii MUCC 545 after 48 hrs by disc diffusion method
Type: functional
Conditions: not given
Summary of the method: as §4

| Compound | inhibition zone (IZ) [mm] |
| --- | --- |
| COC(=O)[C@@H]1CCCN1C(=O)c1ccc(-c2nc3cc(C)c(C)cc3[nH]2)cc1 | 9 |

Tested on: Aspergillus niger
Test: Antifungal activity against Aspergillus niger MUCC 177 after 48 hrs by disc diffusion method
Type: functional
Conditions: not given
Summary of the method: as §4

| Compound | inhibition zone (IZ) [mm] |
| --- | --- |
| COC(=O)[C@@H]1CCCN1C(=O)c1ccc(-c2nc3cc(C)c(C)cc3[nH]2)cc1 | 17 |

Tested on: Bacillus subtilis
Test: Antibacterial activity against Bacillus subtilis NCIM 2063 after 18 hrs by tube dilution method
Type: functional
Conditions: NCIM 2063, 18 h
Summary of the method: as §5

| Compound | MIC [µg/mL] |
| --- | --- |
| COC(=O)[C@@H]1CCCN1C(=O)c1ccc(-c2nc3cc(C)c(C)cc3[nH]2)cc1 | 6 (≈ 15.9 µM) |
